# Test system: Fibroblast
# Assay: Multiplex assay against human fibroblast
# Type: toxicity, cell-based
# Method in brief: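 Compound was added to live cells that had been stained at seeding with Hoechst33342, BioTracker Green Microtubule Cytoskeleton Dye, MitoTracker Red and Annexin V Alexa Fluor 680, and imaging followed on a CQ1 microscope at 37°C and 5% CO2. CellPathfinder machine-learning gating divided cells into Hoechst high-intensity objects or normal cells, normal cells into healthy, pyknosed or fragmented nuclei, and pyknosed cells into mitotic or apoptotic. Tubulin, mitochondrial-mass and membrane-permeability phenotypes are per cents of healthy-nucleus cells.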
# [1] = 12 h, 1 µM, compound concentration 1 uM, replicate 1
# [2] = 12 h, 1 µM, compound concentration 1 uM, replicate 2
# [3] = 12 h, 10 µM, compound concentration 10 uM, replicate 1
# [4] = 12 h, 10 µM, compound concentration 10 uM, replicate 2
# [5] = 24 h, 1 µM, compound concentration 1 uM, replicate 1
# [6] = 24 h, 1 µM, compound concentration 1 uM, replicate 2
# [7] = 24 h, 10 µM, compound concentration 10 uM, replicate 1
# [8] = 24 h, 10 µM, compound concentration 10 uM, replicate 2
# [9] = 48 h, 1 µM, compound concentration 1 uM, replicate 1
# [10] = 48 h, 1 µM, compound concentration 1 uM, replicate 2
# [11] = 48 h, 10 µM, compound concentration 10 uM, replicate 1
# [12] = 48 h, 10 µM, compound concentration 10 uM, replicate 2
smiles,measurement,setting,value
CN1C[C@H](C(=O)N[C@]2(C)O[C@@]3(O)[C@@H]4CCCN4C(=O)[C@H](Cc4ccccc4)N3C2=O)C[C@@H]2c3cccc4[nH]cc(c34)C[C@H]21.CS(=O)(=O)O [DIHYDROERGOTAMINE MESYLATE],Population Apoptotic (%),[1],25%
same,Population Fragmented Nuclei (%),[1],13%
same,Population Healthy Nuclei (%),[1],70%
same,Population Hoechst High Intensity Objects (%),[1],1%
same,Population Membrane Permeable-Phenotype (%),[1],1%
same,Population Mitochondria Different-Phenotype (%),[1],1%
same,Population Mitotic Cells (%),[1],75%
same,Population Normal (%),[1],98%
same,Population Pyknosed Nuclei (%),[1],16%
same,Population Tubulin-Different-Phenotype (%),[1],23%
same,Total Cell Count,[1],127
same,Population Apoptotic (%),[2],47%
same,Population Fragmented Nuclei (%),[2],32%
same,Population Healthy Nuclei (%),[2],51%
same,Population Hoechst High Intensity Objects (%),[2],7%
same,Population Membrane Permeable-Phenotype (%),[2],6%
same,Population Mitochondria Different-Phenotype (%),[2],5%
same,Population Mitotic Cells (%),[2],52%
same,Population Normal (%),[2],92%
same,Population Tubulin-Different-Phenotype (%),[2],31%
same,Total Cell Count,[2],155
same,Population Apoptotic (%),[3],57%
same,Population Fragmented Nuclei (%),[3],27%
same,Population Healthy Nuclei (%),[3],65%
same,Population Hoechst High Intensity Objects (%),[3],0%
same,Population Membrane Permeable-Phenotype (%),[3],0%
same,Population Mitochondria Different-Phenotype (%),[3],5%
same,Population Mitotic Cells (%),[3],42%
same,Population Normal (%),[3],100%
same,Population Pyknosed Nuclei (%),[3],7%
same,Population Tubulin-Different-Phenotype (%),[3],8%
same,Total Cell Count,[3],92
same,Population Apoptotic (%),[4],31%
same,Population Fragmented Nuclei (%),[4],33%
same,Population Healthy Nuclei (%),[4],45%
same,Population Hoechst High Intensity Objects (%),[4],8%
same,Population Membrane Permeable-Phenotype (%),[4],2%
same,Population Mitochondria Different-Phenotype (%),[4],0%
same,Population Mitotic Cells (%),[4],68%
same,Population Normal (%),[4],91%
same,Population Pyknosed Nuclei (%),[4],21%
same,Population Tubulin-Different-Phenotype (%),[4],42%
same,Total Cell Count,[4],114
same,Population Apoptotic (%),[5],38%
same,Population Fragmented Nuclei (%),[5],14%
same,Population Healthy Nuclei (%),[5],75%
same,Population Hoechst High Intensity Objects (%),[5],1%
same,Population Membrane Permeable-Phenotype (%),[5],0%
same,Population Mitochondria Different-Phenotype (%),[5],0%
same,Population Mitotic Cells (%),[5],61%
same,Population Normal (%),[5],98%
same,Population Pyknosed Nuclei (%),[5],10%
same,Population Tubulin-Different-Phenotype (%),[5],18%
same,Total Cell Count,[5],130
same,Population Apoptotic (%),[6],47%
same,Population Fragmented Nuclei (%),[6],30%
same,Population Healthy Nuclei (%),[6],56%
same,Population Hoechst High Intensity Objects (%),[6],4%
same,Population Membrane Permeable-Phenotype (%),[6],7%
same,Population Mitochondria Different-Phenotype (%),[6],3%
same,Population Mitotic Cells (%),[6],52%
same,Population Normal (%),[6],95%
same,Population Pyknosed Nuclei (%),[6],13%
same,Population Tubulin-Different-Phenotype (%),[6],50%
same,Total Cell Count,[6],149
same,Population Apoptotic (%),[7],55%
same,Population Fragmented Nuclei (%),[7],17%
same,Population Healthy Nuclei (%),[7],72%
same,Population Hoechst High Intensity Objects (%),[7],1%
same,Population Membrane Permeable-Phenotype (%),[7],0%
same,Population Mitochondria Different-Phenotype (%),[7],1%
same,Population Mitotic Cells (%),[7],44%
same,Population Normal (%),[7],98%
same,Population Pyknosed Nuclei (%),[7],10%
same,Population Tubulin-Different-Phenotype (%),[7],15%
same,Total Cell Count,[7],89
same,Population Apoptotic (%),[8],31%
same,Population Fragmented Nuclei (%),[8],35%
same,Population Healthy Nuclei (%),[8],43%
same,Population Hoechst High Intensity Objects (%),[8],5%
same,Population Membrane Permeable-Phenotype (%),[8],6%
same,Population Mitochondria Different-Phenotype (%),[8],0%
same,Population Mitotic Cells (%),[8],68%
same,Population Normal (%),[8],94%
same,Population Pyknosed Nuclei (%),[8],20%
same,Population Tubulin-Different-Phenotype (%),[8],46%
same,Total Cell Count,[8],113
same,Population Apoptotic (%),[9],57%
same,Population Fragmented Nuclei (%),[9],20%
same,Population Healthy Nuclei (%),[9],68%
same,Population Hoechst High Intensity Objects (%),[9],1%
same,Population Membrane Permeable-Phenotype (%),[9],0%
same,Population Mitochondria Different-Phenotype (%),[9],2%
same,Population Mitotic Cells (%),[9],42%
same,Population Normal (%),[9],98%
same,Population Pyknosed Nuclei (%),[9],10%
same,Population Tubulin-Different-Phenotype (%),[9],30%
same,Total Cell Count,[9],134
same,Population Apoptotic (%),[10],53%
same,Population Fragmented Nuclei (%),[10],38%
same,Population Healthy Nuclei (%),[10],50%
same,Population Hoechst High Intensity Objects (%),[10],5%
same,Population Membrane Permeable-Phenotype (%),[10],6%
same,Population Mitochondria Different-Phenotype (%),[10],6%
same,Population Mitotic Cells (%),[10],46%
same,Population Normal (%),[10],94%
same,Population Pyknosed Nuclei (%),[10],11%
same,Population Tubulin-Different-Phenotype (%),[10],48%
same,Total Cell Count,[10],139
same,Population Apoptotic (%),[11],63%
same,Population Fragmented Nuclei (%),[11],21%
same,Population Healthy Nuclei (%),[11],65%
same,Population Hoechst High Intensity Objects (%),[11],3%
same,Population Membrane Permeable-Phenotype (%),[11],1%
same,Population Mitochondria Different-Phenotype (%),[11],3%
same,Population Mitotic Cells (%),[11],36%
same,Population Normal (%),[11],96%
same,Population Pyknosed Nuclei (%),[11],12%
same,Population Tubulin-Different-Phenotype (%),[11],20%
same,Total Cell Count,[11],91
same,Population Apoptotic (%),[12],76%
same,Population Fragmented Nuclei (%),[12],44%
same,Population Healthy Nuclei (%),[12],44%
same,Population Membrane Permeable-Phenotype (%),[12],11%
same,Population Mitochondria Different-Phenotype (%),[12],5%
same,Population Mitotic Cells (%),[12],23%
same,Population Pyknosed Nuclei (%),[12],10%
same,Population Tubulin-Different-Phenotype (%),[12],55%
same,Total Cell Count,[12],126
